Assay results taken from ChEMBL document CHEMBL1157438, “Maleimide and maleic anhydride derivatives from the mycelia of Antrodia cinnamomea and their nitric oxide inhibitory activities in macrophages” (2008).

System: RAW264.7
Test: Antiinflammatory activity in mouse RAW264.7 cells assessed as inhibition of LPS-induced NO production by measuring nitrite level after 24 hrs
Type: functional
Outline: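 RAW264.7 cells in DMEM with 10% heat-inactivated FBS, 37 °C, 5% CO2, 96-well; medium renewed after 24 h, then compounds (0, 1, 5, 10 or 20 µg/mL) added with LPS 1 µg/mL for 24 h. Supernatant mixed 1:1 with Griess reagent, 10 min room temperature, nitrite read at 540 nm. Mean ± SD of three experiments, each in triplicate.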

In order of rising Activity:
1. CC(C)=CCOc1ccc(C2=C(CC(C)C)C(=O)NC2=O)cc1  10.6 µM
2. CC(=O)ON1C(=O)C(CC(C)C)=C(c2ccc(OCC=C(C)C)cc2)C1=O [ANTROCINNAMOMINS A]  12.5 µM
3. CC(C)CC1=C(c2ccc(O)cc2)C(=O)N(O)C1=O [ANTROCINNAMOMIN B]  18 µM
4. CC(C)=CCOc1ccc(C2=C(CC(C)C)C(=O)N(O)C2=O)cc1  18.3 µM
5. CC(C)=CCOc1ccc(C2=C(CC(C)C)C(O)OC2=O)cc1 (centres undefined) [ANTROCINNAMOMIN D]  20 µM
6. CC(C)=CCOc1ccc(C2=C(CC(C)C)C(=O)OC2=O)cc1  20.8 µM
7. CC(C)CC1=C(c2ccc(O)cc2)C(=O)OC1=O [ANTROCINNAMOMIN C]  21.8 µM

System: RAW264.7
Test: Cell viability of LPS-stimulated mouse RAW264.7 cells after 24 hrs by MTT assay
Type: functional
Design: concentration or dose not given beside the values
Outline: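 Cells cultured as for the nitrite assay (DMEM/10% FBS, medium renewed at 24 h) and exposed to compounds at 0–20 µg/mL plus LPS 1 µg/mL for 24 h. MTT (5 mg/mL stock in PBS, 10 µL per 100 µL culture) added for 4 h at 37 °C, formazan dissolved in DMSO, read at 550 nm; untreated cells set as 100%. Mean ± SD, three experiments in triplicate.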

In order of falling Activity:
1. CC(=O)ON1C(=O)C(CC(C)C)=C(c2ccc(OCC=C(C)C)cc2)C1=O [ANTROCINNAMOMINS A]  91.1%
2. CC(C)=CCOc1ccc(C2=C(CC(C)C)C(O)OC2=O)cc1 (centres undefined) [ANTROCINNAMOMIN D]  88.2%
3. CC(C)=CCOc1ccc(C2=C(CC(C)C)C(=O)N(O)C2=O)cc1  86.8%
4. CC(C)CC1=C(c2ccc(O)cc2)C(=O)N(O)C1=O [ANTROCINNAMOMIN B]  82.2%
5. CC(C)CC1=C(c2ccc(O)cc2)C(=O)OC1=O [ANTROCINNAMOMIN C]  76.3%
6. CC(C)=CCOc1ccc(C2=C(CC(C)C)C(=O)NC2=O)cc1  69.1%
7. CC(C)=CCOc1ccc(C2=C(CC(C)C)C(=O)OC2=O)cc1  67.9%
